{"data": "Experimental data from different studies"}
{"SMILES": "CCOc1ccc2c(C)c(CC)c(=O)oc2c1C", "target or system": "MDA-MB-231", "assay": "cell growth or viability, MTT", "setting": "31.25 µg/mL", "measurement": "viability", "result": "100%"}
{"SMILES": "CC(C)/N=c1\\cc2n(-c3ccc(Cl)cc3)c3ccccc3nc-2cc1Nc1ccc(Cl)cc1", "target or system": "Neisseria gonorrhoeae", "assay": "microbial growth", "system": "ATCC49226", "measurement": "MIC", "result": "0.94 µM"}
{"SMILES": "O=C1C(Br)=C(Br)C(=O)c2ccccc21", "target or system": "Lodderomyces parapsilosis", "assay": "microbial growth, broth dilution", "system": "ATCC22019", "setting": "24 h", "measurement": "MIC", "result": "< 1.56 µg/mL"}
{"SMILES": "O=C(O)CO/N=c1\\cc2n(-c3ccc(Cl)cc3)c3ccccc3nc-2cc1Nc1ccc(Cl)cc1", "target or system": "Neisseria gonorrhoeae", "assay": "microbial growth", "system": "ATCC49226", "measurement": "MIC", "result": "1.88 µM"}
{"SMILES": "C[C@@H]1CC[C@@H]([C@@](C)(O)Cn2cnc3ccccc32)[C@H](OCc2ccccc2)C1", "target or system": "MDA-MB-231", "assay": "cell growth or viability, MTT", "setting": "30 µM, 72 h", "measurement": "inhibition", "result": "80%"}
{"SMILES": "Cc1c(Cc2ccccc2)c(=O)oc2c(C)c(OCC(=O)NN=Cc3ccccc3)ccc12", "target or system": "MDA-MB-231", "assay": "cell growth or viability, MTT", "setting": "125 µg/mL", "measurement": "viability", "result": "8.96%"}
{"SMILES": "O=C(CO/N=c1\\cc2n(-c3ccc(Cl)cc3)c3ccccc3nc-2cc1Nc1ccc(Cl)cc1)NCc1ccc(C(F)(F)F)cc1", "target or system": "Neisseria gonorrhoeae", "assay": "microbial growth", "system": "ATCC49226", "measurement": "MIC", "result": "15 µM"}
{"SMILES": "COc1ccc(COC[C@@](O)(CNCc2ccc(F)cc2)[C@@H]2CC[C@@H](C)C[C@H]2OCc2ccc(OC)cc2)cc1", "target or system": "MDA-MB-231", "assay": "cell growth or viability, MTT", "setting": "10 µM, 72 h", "measurement": "inhibition", "result": "91.7%"}
{"SMILES": "Cc1c(Cc2ccccc2)c(=O)oc2c(C)c(OCC(=O)NN=Cc3ccc([N+](=O)[O-])cc3)ccc12", "target or system": "MDA-MB-231", "assay": "cell growth or viability, MTT", "setting": "31.25 µg/mL", "measurement": "viability", "result": "37.2%"}
{"SMILES": "O=C(O)CNC(=O)CO/N=c1\\cc2n(-c3ccc(Cl)cc3)c3ccccc3nc-2cc1Nc1ccc(Cl)cc1", "target or system": "Neisseria gonorrhoeae", "assay": "microbial growth", "system": "ATCC49226", "measurement": "MIC", "result": "1.88 µM"}
{"SMILES": "CCc1c(C)c2ccc(OCc3nnc(S)n3N)c(C)c2oc1=O", "target or system": "MDA-MB-231", "assay": "cell growth or viability, MTT", "setting": "62.5 µg/mL", "measurement": "viability", "result": "69.4%"}
{"SMILES": "C[C@@H]1CC[C@@H]([C@](O)(CNCc2cccc3ccccc23)COCc2ccccc2)[C@H](OCc2ccccc2)C1", "target or system": "MDA-MB-231", "assay": "cell growth or viability, MTT", "setting": "10 µM, 72 h", "measurement": "inhibition", "result": "96.8%"}
{"SMILES": "CC(=NNC(=O)COc1ccc2c(C)c(Cc3ccccc3)c(=O)oc2c1C)c1ccc(Br)cc1", "target or system": "MDA-MB-231", "assay": "cell growth or viability, MTT", "setting": "500 µg/mL", "measurement": "viability", "result": "19.9%"}
{"SMILES": "CO/N=c1\\cc2n(-c3ccc(Cl)cc3)c3ccccc3nc-2cc1Nc1ccc(Cl)cc1", "target or system": "Neisseria gonorrhoeae", "assay": "microbial growth", "system": "ATCC49226", "measurement": "MIC", "result": "0.94 µM"}
{"SMILES": "COc1ccc(COC[C@@](O)(CNCc2ccccc2)[C@@H]2CC[C@@H](C)C[C@H]2OCc2ccc(OC)cc2)cc1", "target or system": "MDA-MB-231", "assay": "cell growth or viability, MTT", "setting": "30 µM, 72 h", "measurement": "inhibition", "result": "101%"}
